# Source: ChEMBL document CHEMBL3272220, “Central nervous system active 5-oxo-1,4,5,6,7,8-hexahydrocinnolines” (J Med Chem, 1976)
# The source made the active and inactive calls. The rule behind the calls is not given here.
# Tested on: Mus musculus
# Test: Anticonvulsant activity in po dosed CF albino mouse assessed as protection against electroshock-induced seizure
# Assay type: functional
# Conditions: not given
# How it was run: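 Male CF mice were dosed orally, with the vehicle for po dosing being a 0.2% agar suspension. Protection against electroshock-induced seizures was examined at 500 mg/kg po. Activity is reported as ED50 in mg/kg po.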
row,Compound,ED50
1,CC1(C)CC(=O)C2=C(C1)N(CCO)N=C(c1ccccc1)C2.Cc1ccc(S(=O)(=O)O)cc1,inactive
2,CN(C)CCN1N=C(c2ccc(Br)cc2)CC2=C1CC(C)(C)CC2=O.[O-][Cl+3]([O-])([O-])O,100 mg/kg
3,CCOC(=O)NNC1=C(CC(=O)c2ccccc2)C(=O)CC(C)(C)C1,inactive
4,CC1(C)CC(=O)C2=C(C1)N(CCN1CCNCC1)N=C(c1ccc(F)cc1)C2.Cc1ccc(S(=O)(=O)O)cc1.O,inactive
5,CC1(C)CC(=O)C(CC(=O)c2ccccc2)=C(NNC(=O)c2ccncc2)C1,inactive
6,CC1(C)CC(=O)C2=C(C1)N(CCN1CCNCC1)N=C(c1ccc(Br)cc1)C2.Cl.O,inactive
7,CC1(C)CC(=O)C2=C(C1)NN=C(c1ccccc1)C2,inactive
8,CCN(CC)CCn1nc(C)c(=O)c2c1CC(C)(C)CC2=O,inactive
9,CC1(C)CC(=O)C2=C(C1)N(c1ccccc1)N=C(c1ccccc1)C2,inactive
10,CN(C)CCCN1N=C(c2ccccc2)CC2=C1CC(C)(C)CC2=O.O.[O-][Cl+3]([O-])([O-])O,500 mg/kg
11,CC1(C)CC(=O)C(CC(=O)c2ccccc2)=C(NNc2ccncc2)C1,inactive
12,CC1(C)CC(=O)C2=C(C1)N(C(N)=O)N=C(c1ccccc1)C2,inactive
13,CCN(CC)CCN1N=C(c2cc(OC)c(OC)c(OC)c2)CC2=C1CC(C)(C)CC2=O.[O-][Cl+3]([O-])([O-])O,inactive

# Tested on: Mus musculus
# Test: Central nervous system depressant activity in CF albino mouse assessed as induction of sedation at 500 mg/kg, po
# Assay type: functional, organism-based
# Design: dose 500 mg/kg
# Conditions: not given
# How it was run: (§1)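 Male CF mice got 500 mg/kg orally as a 0.2% agar suspension. Scoring was at peak drug effect on a 0-4+ scale. Scores were judged together from percentage inhibition of spontaneous motor activity, a ptotic index based on percentage eye closure, and the degree of sedation.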
row,Compound,Activity
1,CC1(C)CC(=O)C2=C(C1)N(CCO)N=C(c1ccccc1)C2.Cc1ccc(S(=O)(=O)O)cc1,inactive
2,CCOC(=O)NNC1=C(CC(=O)c2ccccc2)C(=O)CC(C)(C)C1,inactive
3,CC1(C)CC(=O)C(CC(=O)c2ccccc2)=C(NNC(=O)c2ccncc2)C1,inactive
4,CC1(C)CC(=O)C2=C(C1)N(CCN1CCNCC1)N=C(c1ccc(Br)cc1)C2.Cl.O,Active
5,CN(C)CCCN1N=C(c2ccccc2)CC2=C1CC(C)(C)CC2=O.O.[O-][Cl+3]([O-])([O-])O,inactive
6,CC1(C)CC(=O)C(CC(=O)c2ccccc2)=C(NNc2ccncc2)C1,inactive

# Tested on: Mus musculus
# Test: Antidepressant activity in CF albino mouse assessed as inhibition of reserpine-induced hypothermia at 25 mg/kg, po relative to control
# Assay type: functional
# Conditions: not given
# How it was run: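 Oral dosing was 25 mg/kg in 0.2% agar suspension to male CF mice. Antagonism of reserpine-induced hypothermia was measured and graded on a plus-scale.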
Compound,inhibition in vivo at 25 mg/kg [%],inhibition
CC1(C)CC(=O)C2=C(C1)N(CCO)N=C(c1ccccc1)C2.Cc1ccc(S(=O)(=O)O)cc1,26,
CN(C)CCN1N=C(c2ccc(Br)cc2)CC2=C1CC(C)(C)CC2=O.[O-][Cl+3]([O-])([O-])O,,inactive
CCOC(=O)NNC1=C(CC(=O)c2ccccc2)C(=O)CC(C)(C)C1,51,
CC1(C)CC(=O)C2=C(C1)N(CCN1CCNCC1)N=C(c1ccc(F)cc1)C2.Cc1ccc(S(=O)(=O)O)cc1.O,26,
CC1(C)CC(=O)C(CC(=O)c2ccccc2)=C(NNC(=O)c2ccncc2)C1,51,
CC1(C)CC(=O)C2=C(C1)N(CCN1CCNCC1)N=C(c1ccc(Br)cc1)C2.Cl.O,26,
CC1(C)CC(=O)C2=C(C1)NN=C(c1ccccc1)C2,26,
CCN(CC)CCn1nc(C)c(=O)c2c1CC(C)(C)CC2=O,51,
CC1(C)CC(=O)C2=C(C1)N(c1ccccc1)N=C(c1ccccc1)C2,26,
CN(C)CCCN1N=C(c2ccccc2)CC2=C1CC(C)(C)CC2=O.O.[O-][Cl+3]([O-])([O-])O,26,
CC1(C)CC(=O)C(CC(=O)c2ccccc2)=C(NNc2ccncc2)C1,76,
CC1(C)CC(=O)C2=C(C1)N(C(N)=O)N=C(c1ccccc1)C2,26,
CCN(CC)CCN1N=C(c2cc(OC)c(OC)c(OC)c2)CC2=C1CC(C)(C)CC2=O.[O-][Cl+3]([O-])([O-])O,51,

# Tested on: Mus musculus
# Test: Antidepressant activity in CF albino mouse assessed as potentiation of dopa-induced response at 25 mg/kg, po relative to control
# Assay type: functional
# Conditions: not given
# How it was run: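 Male CF mice received 25 mg/kg orally in 0.2% agar suspension. The read-out was potentiation of the Dopa response. Results were graded on a plus-scale.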
row,Compound,Activity [%]
1,CC1(C)CC(=O)C2=C(C1)N(CCO)N=C(c1ccccc1)C2.Cc1ccc(S(=O)(=O)O)cc1,51
2,CN(C)CCN1N=C(c2ccc(Br)cc2)CC2=C1CC(C)(C)CC2=O.[O-][Cl+3]([O-])([O-])O,51
3,CCOC(=O)NNC1=C(CC(=O)c2ccccc2)C(=O)CC(C)(C)C1,26
4,CC1(C)CC(=O)C2=C(C1)N(CCN1CCNCC1)N=C(c1ccc(F)cc1)C2.Cc1ccc(S(=O)(=O)O)cc1.O,51
5,CC1(C)CC(=O)C(CC(=O)c2ccccc2)=C(NNC(=O)c2ccncc2)C1,51
6,CC1(C)CC(=O)C2=C(C1)N(CCN1CCNCC1)N=C(c1ccc(Br)cc1)C2.Cl.O,0
7,CC1(C)CC(=O)C2=C(C1)NN=C(c1ccccc1)C2,26
8,CCN(CC)CCn1nc(C)c(=O)c2c1CC(C)(C)CC2=O,26
9,CC1(C)CC(=O)C2=C(C1)N(c1ccccc1)N=C(c1ccccc1)C2,0
10,CN(C)CCCN1N=C(c2ccccc2)CC2=C1CC(C)(C)CC2=O.O.[O-][Cl+3]([O-])([O-])O,51
11,CC1(C)CC(=O)C(CC(=O)c2ccccc2)=C(NNc2ccncc2)C1,51
12,CC1(C)CC(=O)C2=C(C1)N(C(N)=O)N=C(c1ccccc1)C2,51
13,CCN(CC)CCN1N=C(c2cc(OC)c(OC)c(OC)c2)CC2=C1CC(C)(C)CC2=O.[O-][Cl+3]([O-])([O-])O,26

# Tested on: Mus musculus
# Test: Central nervous system depressant activity in CF albino mouse assessed as inhibition of spontaneous motor activity at 500 mg/kg, po measured within 15 mins relative to control
# Assay type: functional
# Conditions: not given
# How it was run: as §1
row,Compound,inhibition
1,CC1(C)CC(=O)C2=C(C1)N(CCN1CCNCC1)N=C(c1ccc(F)cc1)C2.Cc1ccc(S(=O)(=O)O)cc1.O,inactive
2,CC1(C)CC(=O)C2=C(C1)NN=C(c1ccccc1)C2,inactive
3,CCN(CC)CCn1nc(C)c(=O)c2c1CC(C)(C)CC2=O,inactive
4,CC1(C)CC(=O)C2=C(C1)N(c1ccccc1)N=C(c1ccccc1)C2,inactive
5,CC1(C)CC(=O)C2=C(C1)N(C(N)=O)N=C(c1ccccc1)C2,inactive
6,CCN(CC)CCN1N=C(c2cc(OC)c(OC)c(OC)c2)CC2=C1CC(C)(C)CC2=O.[O-][Cl+3]([O-])([O-])O,inactive

# Same assay, conditions: 0.25 h
row,Compound,inhibition in vivo at 500 mg/kg [%]
1,CC1(C)CC(=O)C2=C(C1)N(CCO)N=C(c1ccccc1)C2.Cc1ccc(S(=O)(=O)O)cc1,1
2,CN(C)CCN1N=C(c2ccc(Br)cc2)CC2=C1CC(C)(C)CC2=O.[O-][Cl+3]([O-])([O-])O,51
3,CCOC(=O)NNC1=C(CC(=O)c2ccccc2)C(=O)CC(C)(C)C1,1
4,CC1(C)CC(=O)C(CC(=O)c2ccccc2)=C(NNC(=O)c2ccncc2)C1,1
5,CC1(C)CC(=O)C2=C(C1)N(CCN1CCNCC1)N=C(c1ccc(Br)cc1)C2.Cl.O,26
6,CN(C)CCCN1N=C(c2ccccc2)CC2=C1CC(C)(C)CC2=O.O.[O-][Cl+3]([O-])([O-])O,1
7,CC1(C)CC(=O)C(CC(=O)c2ccccc2)=C(NNc2ccncc2)C1,1

# Tested on: Mus musculus
# Test: Central nervous system depressant activity in CF albino mouse assessed as eye closure rate at 500 mg/kg, po relative to control
# Assay type: functional
# Conditions: not given
# How it was run: as §1
row,Compound,Activity [%]
1,CC1(C)CC(=O)C2=C(C1)N(CCO)N=C(c1ccccc1)C2.Cc1ccc(S(=O)(=O)O)cc1,25
2,CN(C)CCN1N=C(c2ccc(Br)cc2)CC2=C1CC(C)(C)CC2=O.[O-][Cl+3]([O-])([O-])O,75
3,CCOC(=O)NNC1=C(CC(=O)c2ccccc2)C(=O)CC(C)(C)C1,25
4,CC1(C)CC(=O)C(CC(=O)c2ccccc2)=C(NNC(=O)c2ccncc2)C1,25
5,CC1(C)CC(=O)C2=C(C1)N(CCN1CCNCC1)N=C(c1ccc(Br)cc1)C2.Cl.O,50
6,CN(C)CCCN1N=C(c2ccccc2)CC2=C1CC(C)(C)CC2=O.O.[O-][Cl+3]([O-])([O-])O,25
7,CC1(C)CC(=O)C(CC(=O)c2ccccc2)=C(NNc2ccncc2)C1,25

# Tested on: Mus musculus
# Test: Central nervous system depressant activity in CF albino mouse assessed as induction of sedation with arousability at 500 mg/kg, po
# Assay type: functional, organism-based
# Design: dose 500 mg/kg
# Conditions: not given
# How it was run: as §1
row,Compound,Activity
1,CN(C)CCN1N=C(c2ccc(Br)cc2)CC2=C1CC(C)(C)CC2=O.[O-][Cl+3]([O-])([O-])O,Active
